According to ChEMBL document CHEMBL3585255, “The Cephalostatins. 24. Isolation, Structure, and Cancer Cell Growth Inhibition of Cephalostatin 20” (2015):

Assays:
Type in all cases: functional
[1] = tested on: SF-268; test: Cytotoxicity against human SF268 cells after 48 hrs by sulforhodamine B assay; conditions: SF-268, 48 h
Procedure, shortened: (§1)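 Cells in RPMI1640 with 5% fetal bovine serum were plated in 96-well plates and incubated 24 h before serial dilutions of compound were added. After 48 h exposure, cells were fixed with trichloroacetic acid and stained with sulforhodamine B, and optical density was read on a plate reader. GI50, the concentration giving 50% reduction in net protein increase, was calculated from the OD data.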

[2] = tested on: MCF7; test: Cytotoxicity against human MCF7 cells after 48 hrs by sulforhodamine B assay; conditions: MCF7, 48 h; procedure, shortened: as §1
[3] = tested on: NCI-H460; test: Cytotoxicity against human NCI-H460 cells after 48 hrs by sulforhodamine B assay; conditions: NCI-H460, 48 h; procedure, shortened: as §1
[4] = Cytotoxicity against human BxPC3 cells after 48 hrs by sulforhodamine B assay; conditions: BXPC-3, 48 h; procedure, shortened: as §1
[5] = tested on: DU-145; test: Cytotoxicity against human DU145 cells after 48 hrs by sulforhodamine B assay; conditions: DU-145, 48 h; procedure, shortened: as §1
[6] = Cytotoxicity against human KM20L2 cells after 48 hrs by sulforhodamine B assay; conditions: KM-20L2, 48 h; procedure, shortened: as §1

| Structure (SMILES) | GI50 [1] | GI50 [2] | GI50 [3] | GI50 [4] | GI50 [5] | GI50 [6] |
| --- | --- | --- | --- | --- | --- | --- |
| C[C@@H]1[C@]2(O[C@H]3C=C4[C@@H]5CC[C@H]6Cc7nc8c(nc7C[C@]6(C)[C@H]5C[C@@H](O)[C@]4(C)[C@]31O)C[C@@H]1CC[C@H]3C4=CC[C@@H]5[C@H](C)[C@@](O)([C@H](O)CC(C)(C)O)OC[C@]45C(=O)C[C@]3(O)[C@@]1(C)C8)O[C@](C)(CO)C[C@H]2O | 36 nM | 22 nM | 6 nM | 16 nM | 210 nM | 7.2 nM |
| C[C@@H]1[C@]2(O[C@H]3C=C4[C@@H]5CC[C@H]6Cc7nc8c(nc7C[C@]6(C)[C@H]5C[C@@H](O)[C@]4(C)[C@]31O)C[C@@H]1CC[C@H]3C4=CC[C@@H]5[C@H](C)[C@@]6(OC[C@]45C(=O)C[C@@H]3[C@@]1(C)C8)OC(C)(C)C[C@H]6O)O[C@](C)(CO)C[C@H]2O [CEPHALOSTATIN 1] | 1.6 nM | 0.099 nM | 0.044 nM | 0.044 nM | 0.11 nM | 0.066 nM |
| C[C@@H]1[C@]2(O[C@H]3C=C4[C@@H]5CC[C@H]6Cc7nc8c(nc7C[C@]6(C)[C@H]5C[C@@H](O)[C@]4(C)[C@]31O)C[C@@H]1CC[C@H]3C4=CC[C@@H]5[C@H](C)[C@@]6(OC[C@]45C(=O)C[C@]3(O)[C@@]1(C)C8)OC(C)(C)C[C@H]6O)O[C@](C)(CO)C[C@H]2O [CEPHALOSTATIN 2] | 0.12 nM | 0.022 nM | 0.0056 nM | 0.022 nM | 0.11 nM | 0.006 nM |
| C[C@@H]1[C@]2(O[C@H]3C=C4[C@@H]5CC[C@H]6Cc7nc8c(nc7C[C@]6(C)[C@H]5C[C@@H](O)[C@]4(C)[C@]31O)C[C@@H]1CC[C@H]3C4=CC[C@@H]5[C@H](C)[C@@]6(OC[C@]45C(=O)C[C@]3(O)[C@@]1(C)C8)OC(C)(C)[C@@H](C)[C@H]6O)O[C@](C)(CO)C[C@H]2O [CEPHALOSTATIN 3] | 0.58 nM | 0.032 nM | 0.043 nM | 0.043 nM | 0.16 nM | 0.096 nM |
| C[C@@H]1[C@]2(O[C@H]3C=C4[C@@H]5CC[C@H]6Cc7nc8c(nc7C[C@]6(C)[C@H]5C[C@@H](O)[C@]4(C)[C@]31O)C[C@@H]1CC[C@H]3[C@@]45O[C@@H]4C[C@@H]4[C@H](C)[C@@]6(OC[C@@]45C(=O)C[C@]3(O)[C@@]1(C)C8)OC(C)(C)C[C@H]6O)O[C@](C)(CO)C[C@H]2O [CEPHALOSTATIN 4] | 21 nM | 43 nM | 44 nM | 36 nM | 31 nM | 39 nM |
| C[C@H]1[C@@H](O)C2(Oc3cc4c(c5c3[C@H](C[C@H]5O)[C@@H]2C)CC[C@H]2Cc3nc5c(nc3C[C@]42C)C[C@@H]2CC[C@H]3C4=C[C@@H]6O[C@@]7(C[C@]6(O)[C@@]4(C)[C@H](O)C[C@@H]3[C@@]2(C)C5)O[C@](C)(CO)C[C@H]7O)OC1(C)C (stereo partly drawn) [CEPHALOSTATIN 5] | 440 nM | 340 nM | 150 nM | 330 nM | 120 nM | 100 nM |
| C[C@H]1[C@H]2C[C@@H](O)c3c4c(cc(c32)OC12OC(C)(C)C[C@H]2O)[C@@]1(C)Cc2nc3c(nc2C[C@@H]1CC4)C[C@@]1(C)[C@@H](CC[C@H]2C4=C[C@@H]5O[C@@]6(C[C@]5(O)[C@@]4(C)[C@H](O)C[C@@H]21)O[C@](C)(CO)C[C@H]6O)C3 (stereo partly drawn) [CEPHALOSTATIN 6] | 610 nM | 550 nM | 320 nM | 380 nM | > 1100 nM | 390 nM |
| C[C@@H]1[C@]2(O[C@H]3C=C4[C@@H]5CC[C@H]6Cc7nc8c(nc7C[C@]6(C)[C@H]5C[C@@H](O)[C@]4(C)[C@]31O)C[C@@H]1CC[C@H]3C4=C[C@@H]5O[C@]6(CC[C@](C)(O)CO6)C[C@]5(O)[C@@]4(C)[C@H](O)C[C@@H]3[C@@]1(C)C8)O[C@](C)(CO)C[C@H]2O [CEPHALOSTATIN 7] | 110 nM | 50 nM | 8.2 nM | 5 nM | 470 nM | 48 nM |
| C[C@@H]1C[C@]2(O[C@H]3C=C4[C@@H]5CC[C@H]6Cc7nc8c(nc7C[C@]6(C)[C@H]5C[C@@H](O)[C@]4(CO)[C@H]3[C@@H]2C)C[C@@H]2CC[C@H]3C4=C[C@@H]5O[C@]6(O[C@](C)(CO)C[C@H]6O)[C@@H](C)[C@]5(O)[C@@]4(C)[C@H](O)C[C@@H]3[C@@]2(C)C8)OC1(C)C [CEPHALOSTATIN 8] | 150 nM | 26 nM | 15 nM | 26 nM | > 1100 nM | 47 nM |
| C[C@@H]1[C@H]2CC=C3[C@@H]4CC[C@H]5Cc6nc7c(nc6C[C@]5(C)[C@H]4CC(=O)[C@@]32COC1(O)[C@H](O)CC(C)(C)O)C[C@@H]1CC[C@H]2C3=C[C@@H]4O[C@]5(O[C@](C)(CO)C[C@H]5O)[C@@H](C)[C@]4(O)[C@@]3(C)[C@H](O)C[C@@H]2[C@@]1(C)C7 (stereo partly drawn) [CEPHALOSTATIN 9] | 150 nM | 110 nM | 39 nM | 14 nM | > 1100 nM | 58 nM |
| CO[C@H]1c2nc3c(nc2C[C@@H]2CC[C@H]4C5=C[C@@H]6O[C@]7(O[C@](C)(CO)C[C@H]7O)[C@@H](C)[C@]6(O)[C@@]5(C)[C@H](O)C[C@@H]4[C@]21C)C[C@@]1(C)[C@@H](CC[C@H]2C4=CC[C@@H]5[C@H](C)[C@@]6(OC[C@]45C(=O)C[C@@]21O)OC(C)(C)C[C@H]6O)C3 [CEPHALOSTATIN 10] | 3.7 nM | 1.4 nM | 0.6 nM | 1.3 nM | 8.5 nM | 0.7 nM |
| CO[C@H]1c2nc3c(nc2C[C@@H]2CC[C@H]4C5=CC[C@@H]6[C@@H](C)[C@]7(OC[C@]56C(=O)C[C@@H]4[C@]21C)OC(C)(C)C[C@H]7O)C[C@@]1(C)[C@@H](CC[C@H]2C4=C[C@@H]5O[C@]6(O[C@](C)(CO)C[C@H]6O)[C@@H](C)[C@]5(O)[C@@]4(C)[C@H](O)C[C@@H]21)C3 [CEPHALOSTATIN 11] | 27 nM | 4.1 nM | 5.4 nM | 4.9 nM | 23 nM | 6.3 nM |
| C[C@@H]1[C@]2(O[C@H]3C=C4[C@@H]5CC[C@H]6Cc7nc8c(nc7C[C@]6(C)[C@H]5C[C@@H](O)[C@]4(C)[C@]31O)C[C@@H]1CC[C@H]3C4=C[C@@H]5O[C@]6(O[C@](C)(CO)C[C@H]6O)[C@@H](C)[C@]5(O)[C@@]4(C)[C@H](O)C[C@@H]3[C@@]1(C)C8)O[C@](C)(CO)C[C@H]2O [CEPHALOSTATIN 12] | 150 nM | 33 nM | 37 nM | 31 nM | 440 nM | 38 nM |
| C[C@@H]1[C@]2(O[C@H]3C=C4[C@@H]5CC[C@H]6Cc7nc8c(nc7C[C@]6(C)[C@H]5C[C@@H](O)[C@]4(C)[C@]31O)C[C@@H]1CC[C@H]3C4=C[C@@H]5O[C@]6(O[C@](C)(CO)C[C@H]6O)[C@@H](C)[C@]5(O)[C@@]4(C)[C@H](O)C[C@@H]3[C@@]1(C)[C@H]8O)O[C@](C)(CO)C[C@H]2O [CEPHALOSTATIN 13] | 340 nM | 290 nM | 370 nM | 310 nM | 1100 nM | 470 nM |
| C[C@@H]1[C@H]2C[C@@H]3O[C@@]34[C@]3(O)CC[C@H]5Cc6nc7c(nc6C[C@]5(C)C3=CC(=O)[C@]24CO[C@]12OC(C)(C)C[C@H]2O)C[C@@H]1CC[C@H]2C3=C[C@@H]4O[C@]5(O[C@](C)(CO)C[C@H]5O)[C@@H](C)[C@]4(O)[C@@]3(C)[C@H](O)C[C@@H]2[C@@]1(C)C7 [CEPHALOSTATIN 14] | 80 nM | 28 nM | 32 nM | 35 nM | 130 nM | 35 nM |
| C[C@@H]1[C@H]2C[C@@H]3O[C@@]34[C@]3(O)CC[C@H]5Cc6nc7c(nc6C[C@]5(C)C3=CC(=O)[C@]24CO[C@]12OC(C)(C)[C@@H](C)[C@H]2O)C[C@@H]1CC[C@H]2C3=C[C@@H]4O[C@]5(O[C@](C)(CO)C[C@H]5O)[C@@H](C)[C@]4(O)[C@@]3(C)[C@H](O)C[C@@H]2[C@@]1(C)C7 [CEPHALOSTATIN 15] | 63 nM | 45 nM | 68 nM | 50 nM | 140 nM | 63 nM |
| C[C@@H]1[C@H]2CC=C3[C@@H]4CC[C@H]5Cc6nc7c(nc6C[C@]5(C)[C@@]4(O)CC(=O)[C@@]32CO[C@]12OC(C)(C)C[C@H]2O)C[C@@H]1CC[C@H]2C3=C[C@@H]4O[C@@]5(CC[C@](C)(O)CO5)[C@@H](C)[C@]4(O)[C@@]3(C)[C@H](O)C[C@@H]2[C@@]1(C)C7 [CEPHALOSTATIN 16] | 5.2 nM | 1.1 nM | 0.64 nM | 0.44 nM | 12 nM | 0.6 nM |
| C[C@@H]1[C@H]2CC=C3[C@H]4CC[C@H]5Cc6nc7c(nc6C[C@]5(C)[C@@]4(O)CC(=O)[C@@]32CO[C@]12OC(C)(C)C[C@H]2O)C[C@@H]1CC[C@H]2C3=C[C@@H]4O[C@]5(O[C@](C)(CO)C[C@H]5O)[C@@H](C)[C@]4(O)[C@@]3(C)[C@H](O)C[C@@H]2[C@@]1(C)C7 [CEPHALOSTATIN 17] | 2.7 nM | 0.43 nM | 0.46 nM | 0.36 nM | 3.3 nM | 0.58 nM |
